From ChEMBL document CHEMBL1148220, “Antineoplastic agents. 529. Isolation and structure of nootkastatins 1 and 2 from the Alaskan yellow cedar Chamaecyparis nootkatensis” (2004)
Calls of active or inactive are those of the source.

Legend:
Streptococcus pyogenes [1] = assay: Antimicrobial activity against penicillin-resistant Streptococcus pyogenes after 24 hrs by broth microdilution assay in presence of 25% human serum; assay type: functional
Outline: (§1)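 Bacterial NCCLS broth microdilution run in medium with 25% heat-inactivated, filter-sterilized normal human serum. Compounds were taken up in sterile DMSO and diluted in medium immediately before use. MIC was the lowest concentration with no visible growth (optically clear). Assays were repeated on separate days.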

Nakaseomyces glabratus [2] = assay: Antimicrobial activity against Candida glabrata after 48 hrs by broth microdilution assay in presence of 25% human serum; assay type: functional
Outline: (§2)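 For yeasts, NCCLS broth microdilution was run in medium supplemented with 25% heat-inactivated, filter-sterilized normal human serum. Compounds were reconstituted in sterile DMSO and diluted in medium just before the assay. MIC was the lowest concentration giving optically clear wells.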

Enterococcus faecalis [3] = assay: Antimicrobial activity against Enterococcus faecalis ATCC 29212 after 24 hrs by broth microdilution assay in presence of 25% human serum; assay type: functional; conditions: ATCC 29212, 24 h
Outline: as §1, with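 “Bacteria were tested by NCCLS” for “Bacterial NCCLS”, “microdilution” for “microdilution run”, “medium containing” for “medium with”, “were dissolved” for “were taken up”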

Candida albicans [4] = assay: Antimicrobial activity against Candida albicans ATCC 90028 after 48 hrs by broth microdilution assay in presence of 25% human serum; assay type: functional; conditions: ATCC 90028, 48 h; outline: as §2
SF-268 = assay: Cytotoxicity against human SF268 cells after 48 hrs by SRB assay; assay type: functional; conditions: SF-268, 48 h
Staphylococcus aureus [5] = assay: Antimicrobial activity against Staphylococcus aureus ATCC 29213 after 24 hrs by broth microdilution assay in presence of 25% human serum; assay type: functional; conditions: ATCC 29213, 24 h
Outline: as §1, with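 “Bacteria were tested by NCCLS” for “Bacterial NCCLS”, “microdilution” for “microdilution run”, “medium containing” for “medium with”, “were dissolved” for “were taken up”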

Streptococcus pyogenes [6] = assay: Antimicrobial activity against penicillin-resistant Streptococcus pyogenes after 24 hrs by broth microdilution assay; assay type: functional
Outline: (§3)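 NCCLS broth microdilution for bacteria. Compounds were dissolved in a small volume of sterile DMSO and diluted in medium just before testing. MIC was the lowest concentration giving no visible growth (optically clear). Assays were repeated on separate days.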

Micrococcus luteus [7] = assay: Antimicrobial activity against Micrococcus luteus Presque Isle 456 after 24 hrs by broth microdilution assay; assay type: functional
Outline: (§4)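 Bacterial MICs were determined by NCCLS broth microdilution. Compounds were dissolved in a small volume of sterile DMSO and diluted in the appropriate medium just before testing. MIC was the lowest concentration giving no visible growth (optically clear). Assays were repeated on separate days.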

Cryptococcus neoformans [8] = assay: Antimicrobial activity against fluconazole-resistant Cryptococcus neoformans after 48 hrs by broth microdilution assay in presence of 25% human serum; assay type: functional
NCI-H460 = assay: Cytotoxicity against human NCI-H460 cells after 48 hrs by SRB assay; assay type: functional; conditions: NCI-H460, 48 h
Neisseria gonorrhoeae [9] = assay: Antimicrobial activity against Neisseria gonorrhoeae ATCC 49226 after 24 hrs by broth microdilution assay in presence of 25% human serum; assay type: functional; conditions: ATCC 49226, 24 h
Outline: as §1, with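 “Bacteria were tested by NCCLS” for “Bacterial NCCLS”, “microdilution” for “microdilution run”, “medium containing” for “medium with”, “were dissolved” for “were taken up”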

DU-145 = assay: Cytotoxicity against human DU145 cells after 48 hrs by SRB assay; assay type: functional; conditions: DU-145, 48 h
Nakaseomyces glabratus [10] = assay: Antimicrobial activity against Candida glabrata at 64 ug/mL after 48 hrs by broth microdilution assay; assay type: functional, organism-based
Staphylococcus aureus [11] = assay: Antimicrobial activity against methicillin-resistant Staphylococcus aureus after 24 hrs by broth microdilution assay; assay type: functional; outline: as §3
Streptococcus pneumoniae [12] = assay: Antimicrobial activity against Streptococcus pneumoniae ATCC 6303 after 24 hrs by broth microdilution assay in presence of 25% human serum; assay type: functional; conditions: ATCC 6303, 24 h
Outline: as §1, with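 “Bacteria were tested by NCCLS” for “Bacterial NCCLS”, “microdilution” for “microdilution run”, “medium containing” for “medium with”, “were dissolved” for “were taken up”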

Rhodococcus sp. [13] = assay: Antimicrobial activity against Rhodococcus sp. after 24 hrs by broth microdilution assay in presence of 25% human serum; assay type: functional; conditions: Rhodococcus sp. (in: high G+C Gram-positive bacteria)
Outline: as §1, with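 “Bacteria were tested by NCCLS” for “Bacterial NCCLS”, “microdilution” for “microdilution run”, “medium containing” for “medium with”, “were dissolved” for “were taken up”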

Enterococcus faecium [14] = assay: Antimicrobial activity against vancomycin-resistant Enterococcus faecium after 24 hrs by broth microdilution assay; assay type: functional; outline: as §3
Enterobacter cloacae [15] = assay: Antimicrobial activity against Enterobacter cloacae ATCC 13047 at 64 ug/mL after 24 hrs by broth microdilution assay; assay type: functional, organism-based
Enterobacter cloacae [16] = assay: Antimicrobial activity against Enterobacter cloacae ATCC 13047 after 24 hrs by broth microdilution assay in presence of 25% human serum; assay type: functional; conditions: ATCC 13047, 24 h
Outline: as §1, with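 “Bacteria were tested by NCCLS” for “Bacterial NCCLS”, “microdilution” for “microdilution run”, “medium containing” for “medium with”, “were dissolved” for “were taken up”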

P388 = assay: Cytotoxicity against mouse P388 cells; assay type: functional; conditions: read-out: ED50 (the source's name)
KM-20L2 = assay: Cytotoxicity against human KM20L2 cells after 48 hrs by SRB assay; assay type: functional; conditions: KM-20L2, 48 h
Cryptococcus neoformans [17] = assay: Antimicrobial activity against Cryptococcus neoformans ATCC 90122 after 24 hrs by broth microdilution assay; assay type: functional; conditions: ATCC 90112, 24 h, in the assay text read “ATCC 90112” for “ATCC 90122”
Outline: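 Yeasts were tested by NCCLS broth microdilution. Compounds were dissolved in a small volume of sterile DMSO and diluted in the appropriate medium immediately before testing. MIC was the lowest concentration inhibiting all visible growth (optically clear). Assays were repeated on separate days.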

Cryptococcus neoformans [18] = assay: Antimicrobial activity against fluconazole-resistant Cryptococcus neoformans after 48 hrs by broth microdilution assay; assay type: functional
Outline: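 Yeast broth microdilution following NCCLS. Compounds were dissolved in sterile DMSO and diluted in medium immediately before testing. MIC was the lowest concentration leaving the well optically clear, with no visible growth.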

BXPC-3 = assay: Cytotoxicity against human BxPC3 cells after 48 hrs by SRB assay; assay type: functional; conditions: BXPC-3, 48 h
Micrococcus luteus [19] = assay: Antimicrobial activity against Micrococcus luteus Presque Isle 456 after 24 hrs by broth microdilution assay in presence of 25% human serum; assay type: functional
Outline: as §1, with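 “Bacteria were tested by NCCLS” for “Bacterial NCCLS”, “microdilution” for “microdilution run”, “medium containing” for “medium with”, “were dissolved” for “were taken up”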

Escherichia coli [20] = assay: Antimicrobial activity against Escherichia coli ATCC 25922 after 24 hrs by broth microdilution assay in presence of 25% human serum; assay type: functional; conditions: ATCC 25922, 24 h
Outline: as §1, with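 “Bacteria were tested by NCCLS” for “Bacterial NCCLS”, “microdilution” for “microdilution run”, “medium containing” for “medium with”, “were dissolved” for “were taken up”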

[21] = system: Stenotrophomonas maltophilia; assay: Antimicrobial activity against Stenotrophomonas maltophilia ATCC 13637 after 24 hrs by broth microdilution assay in presence of 25% human serum; assay type: functional; conditions: ATCC 13637, 24 h
Outline: as §1, with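 “Bacteria were tested by NCCLS” for “Bacterial NCCLS”, “microdilution” for “microdilution run”, “medium containing” for “medium with”, “were dissolved” for “were taken up”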

MCF7 = assay: Cytotoxicity against human MCF7 cells after 48 hrs by SRB assay; assay type: functional; conditions: MCF7, 48 h
Neisseria gonorrhoeae [22] = assay: Antimicrobial activity against Neisseria gonorrhoeae ATCC 49226 at 64 ug/mL after 24 hrs by broth microdilution assay; assay type: functional; conditions: ATCC 49226, 24 h
Staphylococcus aureus [23] = assay: Antimicrobial activity against methicillin-resistant Staphylococcus aureus after 24 hrs by broth microdilution assay in presence of 25% human serum; assay type: functional; outline: as §1
Staphylococcus aureus [24] = assay: Antimicrobial activity against Staphylococcus aureus ATCC 29213 after 24 hrs by broth microdilution assay; assay type: functional; conditions: ATCC 29213, 24 h; outline: as §4
Cryptococcus neoformans [25] = assay: Antimicrobial activity against Cryptococcus neoformans ATCC 90122 after 24 hrs by broth microdilution assay in presence of 25% human serum; assay type: functional; conditions: ATCC 90112, 24 h, in the assay text read “ATCC 90112” for “ATCC 90122”; outline: as §2
[26] = system: Staphylococcus epidermidis; assay: Antimicrobial activity against Staphylococcus epidermidis ATCC 49461 after 24 hrs by broth microdilution assay in presence of 25% human serum; assay type: functional; conditions: ATCC 49461, 24 h
Outline: as §1, with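 “Bacteria were tested by NCCLS” for “Bacterial NCCLS”, “microdilution” for “microdilution run”, “medium containing” for “medium with”, “were dissolved” for “were taken up”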

Streptococcus pneumoniae [27] = assay: Antimicrobial activity against penicillin-resistant Streptococcus pneumoniae after 24 hrs by broth microdilution assay in presence of 25% human serum; assay type: functional; outline: as §1
[28] = system: Staphylococcus epidermidis; assay: Antimicrobial activity against Staphylococcus epidermidis ATCC 49461 after 24 hrs by broth microdilution assay; assay type: functional; conditions: ATCC 49461, 24 h; outline: as §4
Rhodococcus sp. [29] = assay: Antimicrobial activity against Rhodococcus sp. after 24 hrs by broth microdilution assay; assay type: functional; conditions: Rhodococcus sp. (in: high G+C Gram-positive bacteria); outline: as §4
[30] = system: Stenotrophomonas maltophilia; assay: Antimicrobial activity against Stenotrophomonas maltophilia ATCC 13637 at 64 ug/mL after 24 hrs by broth microdilution assay; assay type: functional, organism-based
Enterococcus faecalis [31] = assay: Antimicrobial activity against Enterococcus faecalis ATCC 29212 after 24 hrs by broth microdilution assay; assay type: functional; conditions: ATCC 29212, 24 h; outline: as §4
Enterococcus faecium [32] = assay: Antimicrobial activity against vancomycin-resistant Enterococcus faecium after 24 hrs by broth microdilution assay in presence of 25% human serum; assay type: functional; outline: as §1
Candida albicans [33] = assay: Antimicrobial activity against Candida albicans ATCC 90028 at 64 ug/mL after 48 hrs by broth microdilution assay; assay type: functional, organism-based
Streptococcus pneumoniae [34] = assay: Antimicrobial activity against Streptococcus pneumoniae ATCC 6303 after 24 hrs by broth microdilution assay; assay type: functional; conditions: ATCC 6303, 24 h; outline: as §4
Streptococcus pneumoniae [35] = assay: Antimicrobial activity against penicillin-resistant Streptococcus pneumoniae after 24 hrs by broth microdilution assay; assay type: functional; outline: as §3
Escherichia coli [36] = assay: Antimicrobial activity against Escherichia coli ATCC 25922 at 64 ug/mL after 24 hrs by broth microdilution assay; assay type: functional, organism-based

CO[C@@H]1C[C@H]2C(C)(C)CCC[C@]2(C)c2ccc(O)c(C(C)C)c21
> 10 µg/mL: EC50 (P388)
1.5 µg/mL: GI50 (BXPC-3) | GI50 (MCF7)
32 µg/mL: MBC (Streptococcus pyogenes [6])
1.8 µg/mL: GI50 (NCI-H460)
1.6 µg/mL: GI50 (KM-20L2)
inactive: Activity (Nakaseomyces glabratus [10]) | Activity (Enterobacter cloacae [15]) | Activity [30] | Activity (Candida albicans [33]) | Activity (Escherichia coli [36])
1.9 µg/mL: GI50 (SF-268)
16 µg/mL: MIC (Streptococcus pyogenes [6]) | MBC [28] | MBC (Streptococcus pneumoniae [35]) | MIC (Streptococcus pneumoniae [35])
8 µg/mL: MBC (Staphylococcus aureus [11]) | MIC (Cryptococcus neoformans [17]) | MBC (Rhodococcus sp. [29]) | MIC (Streptococcus pneumoniae [34])
> 64 µg/mL: MIC (Streptococcus pyogenes [1]) | MIC (Nakaseomyces glabratus [2]) | MIC (Enterococcus faecalis [3]) | MIC (Candida albicans [4]) | MIC (Staphylococcus aureus [5]) | MIC (Cryptococcus neoformans [8]) | MIC (Neisseria gonorrhoeae [9]) | MIC (Streptococcus pneumoniae [12]) | MIC (Rhodococcus sp. [13]) | MIC (Enterobacter cloacae [16]) | MIC (Micrococcus luteus [19]) | MIC (Escherichia coli [20]) | MIC [21] | MIC (Staphylococcus aureus [23]) | MIC (Cryptococcus neoformans [25]) | MIC [26] | MIC (Streptococcus pneumoniae [27]) | MIC (Enterococcus faecium [32])
1.7 µg/mL: GI50 (DU-145)
2 µg/mL: MIC (Micrococcus luteus [7]) | MIC [28] | MIC (Rhodococcus sp. [29])
4 µg/mL: MIC (Staphylococcus aureus [11]) | MBC (Enterococcus faecium [14]) | MIC (Enterococcus faecium [14]) | MFC (Cryptococcus neoformans [18]) | MIC (Cryptococcus neoformans [18]) | MIC (Neisseria gonorrhoeae [22]) | MIC (Staphylococcus aureus [24]) | MIC (Enterococcus faecalis [31])
